Laboratory results reported in ChEMBL document CHEMBL1921799, “Computationally-guided optimization of a docking hit to yield catechol diethers as potent anti-HIV agents” (J Med Chem, 2011).

How the values were obtained:
MT2 [1] = test: Cytotoxicity against human MT2 cells infected with HIV1 3B by MTT assay; format: cell-based
[2] = system: Human immunodeficiency virus 1; test: Antiviral activity against Human immunodeficiency virus 1 3B infected in human MT2 cells assessed as protection against viral infection by MTT assay; format: functional, organism-based
Outline: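 HIV-1 (IIIB or variant strains) infected into MT-2 human T-cells. The MTT colorimetric read-out measured cell viability. […] Antiviral curves used triplicate samples at each concentration, and a cytotoxicity (CC50) curve on MT-2 growth was run at the same time.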

[3] = system: Human immunodeficiency virus 1; test: Antiviral activity against Human immunodeficiency virus 1 NL4.3 infected in human MT2 cells assessed as inhibition of viral infection; format: functional, organism-based; details: Human immunodeficiency virus 1, NL4.3, MT2
Outline: (§1)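 HIV-1 (IIIB or variant strains) infected into MT-2 human T-cells. The MTT colorimetric read-out measured cell viability. Antiviral curves used triplicate samples at each concentration, and a cytotoxicity (CC50) curve on MT-2 growth was run at the same time.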

[4] = system: Human immunodeficiency virus 1; test: Antiviral activity against Human immunodeficiency virus 1 NL4.3 reverse transcriptase Y181C mutant infected in human MT2 cells assessed as inhibition of viral infection; format: functional, organism-based; details: Human immunodeficiency virus 1, NL4.3, MT2; outline: as §1
[5] = system: Human immunodeficiency virus 1; test: Antiviral activity against Human immunodeficiency virus 1 NL4.3 reverse transcriptase K103N and Y181C double mutant infected in human MT2 cells assessed as inhibition of viral infection; format: functional, organism-based; details: Human immunodeficiency virus 1, NL4.3, MT2; outline: as §1
MT2 [6] = test: (§2) Cytotoxicity against human MT2 cells infected with HIV1 NL4.3 by MTT assay; format: cell-based; details: mt2
[7] = as §2; format: cell-based; details: MT2 cells infected with HIV1 NL4.3
[8] = system: Human immunodeficiency virus 1; test: Ratio of EC50 for Human immunodeficiency virus 1 NL4.3 reverse transcriptase Y181C mutant to EC50 for Human immunodeficiency virus 1 NL4.3 expressing wild type reverse transcriptase; format: functional
[9] = system: Human immunodeficiency virus 1; test: Ratio of EC50 for Human immunodeficiency virus 1 NL4.3 reverse transcriptase K103N and Y181C double mutant to EC50 for Human immunodeficiency virus 1 NL4.3 expressing wild type reverse transcriptase; format: functional
[10] = system: Human immunodeficiency virus 1; test: Antiviral activity against Human immunodeficiency virus 1 NL4.3 infected in human MT4 cells assessed as inhibition of viral infection; format: functional, organism-based; details: Human immunodeficiency virus 1, NL4.3, MT4
[11] = system: Human immunodeficiency virus 1; test: Antiviral activity against Human immunodeficiency virus 1 NL4.3 reverse transcriptase Y181C mutant infected in human MT4 cells assessed as inhibition of viral infection; format: functional, organism-based; details: Human immunodeficiency virus 1, NL4.3, MT4
[12] = system: Human immunodeficiency virus 1; test: Antiviral activity against Human immunodeficiency virus 1 NL4.3 reverse transcriptase K103N and Y181C double mutant infected in human MT4 cells assessed as inhibition of viral infection; format: functional, organism-based; details: Human immunodeficiency virus 1, NL4.3, MT4
[13] = Cytotoxicity against human MT4 cells infected with HIV1 NL4.3 by MTT assay; format: cell-based

Row | SMILES | CC50 (MT2 [1]) [nM] | EC50 [2] [nM] | EC50 [3] [nM] | EC50 [4] [nM] | EC50 [5] [nM] | CC50 (MT2 [6]) [nM] | also measured
1 | Cc1ccc(OCCn2ccc(=O)[nH]c2=O)c(Cc2ccccc2)c1 | 72000 | 4800 | – | – | – | – | –
2 | O=c1ccn(CCOc2cc(Cl)cc(Cl)c2Oc2ccccc2Cl)c(=O)[nH]1 | 13000 | 830 | – | – | – | – | –
3 | O=c1ccn(CCOc2ccc(Cl)cc2Cc2ccccc2)c(=O)[nH]1 | 23000 | 1200 | – | – | – | – | –
4 | O=c1ccn(CCOc2ccc(Cl)cc2Cc2ccccc2Cl)c(=O)[nH]1 | 28000 | 620 | – | – | – | – | –
5 | O=c1ccn(CCOc2ccc(Cl)cc2Cc2cccc(Cl)c2)c(=O)[nH]1 | 11000 | 1500 | – | – | – | – | –
6 | O=c1ccn(CCOc2ccc(Cl)cc2Cc2ccc(Cl)cc2Cl)c(=O)[nH]1 | 88000 | 2900 | – | – | – | – | –
7 | O=c1ccn(CCOc2ccc(Cl)cc2Cc2cc(Cl)cc(Cl)c2)c(=O)[nH]1 | 10000 | 1300 | – | – | – | – | –
8 | O=c1ccn(CCOc2ccc(Cl)cc2Cc2cc(Cl)ccc2Cl)c(=O)[nH]1 | 15000 | 380 | – | – | – | – | –
9 | O=c1ccn(CCOc2ccc(Cl)cc2Cc2c(Cl)cccc2Cl)c(=O)[nH]1 | 49000 | 310 | – | – | – | – | –
10 | Cc1cn(CCOc2ccc(Cl)cc2Cc2ccccc2)c(=O)[nH]c1=O | 22000 | 2400 | – | – | – | – | –
11 | O=c1[nH]c(=O)n(CCOc2ccc(Cl)cc2Cc2ccccc2)cc1F | 27000 | 2500 | – | – | – | – | –
12 | O=c1[nH]c(=O)n(CCOc2ccc(Cl)cc2Cc2ccccc2)cc1Cl | 21000 | 2200 | – | – | – | – | –
13 | O=c1ccn(CCOc2cc(Cl)ccc2Cc2ccccc2Cl)c(=O)[nH]1 | 12000 | 410 | – | – | – | – | –
14 | N#Cc1cc(C#N)cc(Oc2cc(Cl)ccc2OCCn2ccc(=O)[nH]c2=O)c1 | 80000 | 140 | 140 | 21000 | 2200 | 77000 | –
15 | N#Cc1cccc(Cl)c1Oc1cc(Cl)ccc1OCCn1ccc(=O)[nH]c1=O | 50000 | 120 | – | – | – | – | –
16 | N#Cc1cc(Cl)cc(Oc2cc(Cl)ccc2OCCn2ccc(=O)[nH]c2=O)c1 | 33000 | 90 | 90 | 6700 | 1200 | 32000 | –
17 | N#Cc1ccc(Cl)c(Oc2ccc(Cl)cc2OCCn2ccc(=O)[nH]c2=O)c1 | 60000 | 100 | – | – | – | – | –
18 | N#Cc1cc(C#N)cc(Oc2ccc(Cl)cc2OCCn2ccc(=O)[nH]c2=O)c1 | > 100000 | 46 | – | – | – | – | –
19 | N#Cc1cc(Cl)cc(Oc2ccc(Cl)cc2OCCn2ccc(=O)[nH]c2=O)c1 | – | 14 | 14 | 520 | 1700 | – | CC50 [7]: > 100000 nM
20 | N#Cc1cc(Cl)cc(Oc2ccc(Cl)cc2OCCn2cc(F)c(=O)[nH]c2=O)c1 | 17000 | 13 | 13 | 620 | 1700 | 13000 | –

Row | SMILES | CC50 (MT2 [1]) [nM] | EC50 [2] [nM] | EC50 [3] [nM] | EC50 [4] [nM] | EC50 [5] [nM] | CC50 (MT2 [6]) [nM] | also measured
21 | N#Cc1cc(Cl)cc(Oc2ccc(Cl)cc2OCCn2cc(Cl)c(=O)[nH]c2=O)c1 | 31000 | 17 | 17 | 240 | 570 | 21000 | Ratio EC50 [8]: 14; Ratio EC50 [9]: 34
22 | N#Cc1cc(Cl)cc(Oc2ccc(C#N)cc2OCCn2ccc(=O)[nH]c2=O)c1 | > 100000 | 6000 | – | – | – | – | –
23 | N#Cc1cc(Cl)cc(Oc2ccc(C#N)cc2OCCn2cc(Cl)c(=O)[nH]c2=O)c1 | 94000 | 5300 | – | – | – | – | –
24 | N#Cc1ccc(Oc2ccccc2Cl)c(OCCn2ccc(=O)[nH]c2=O)c1 | > 100000 | 270 | – | – | – | – | –
25 | N#Cc1ccc(Oc2cc(Cl)ccc2Cl)c(OCCn2ccc(=O)[nH]c2=O)c1 | 71000 | 43 | 43 | 920 | 2800 | 59000 | –
26 | N#Cc1ccc(Oc2cc(Cl)cc(Cl)c2)c(OCCn2ccc(=O)[nH]c2=O)c1 | > 100000 | 20 | 20 | 800 | > 43000 | > 61000 | –
27 | N#C/C=C/c1cccc(Oc2ccc(C#N)cc2OCCn2ccc(=O)[nH]c2=O)c1 | > 100000 | 15 | 15 | 980 | 8000 | > 90000 | –
28 | N#C/C=C/c1cccc(Oc2ccc(Cl)cc2OCCn2ccc(=O)[nH]c2=O)c1 | 19000 | 5 | 5 | 370 | 1600 | 22000 | –
29 | N#C/C=C/c1cc(Cl)cc(Oc2ccc(Cl)cc2OCCn2ccc(=O)[nH]c2=O)c1 | 10000 | 0.055 | 0.055 | 49 | 220 | 10000 | –
30 | N#C/C=C/c1cc(F)cc(Oc2ccc(Cl)cc2OCCn2ccc(=O)[nH]c2=O)c1 | 48000 | 3.2 | 3.2 | 150 | 900 | 48000 | –
31 | N#C/C=C/c1cc(F)cc(Oc2ccc(F)cc2OCCn2ccc(=O)[nH]c2=O)c1 | 45000 | 0.32 | 0.32 | 16 | 85 | 45000 | –
32 | CNc1ccc(Oc2cc(Cl)cc(/C=C/C#N)c2)c(OCCn2ccc(=O)[nH]c2=O)c1 | 30000 | 20 | 20 | 2800 | – | 30000 | –
33 | N#Cc1cc(F)c(Oc2ccccc2Cl)c(OCCn2ccc(=O)[nH]c2=O)c1 | > 100000 | 160 | – | – | – | – | –
34 | COCCOc1cccc(Oc2ccc(C#N)cc2OCCn2ccc(=O)[nH]c2=O)c1 | > 100000 | 540 | – | – | – | – | –
35 | N#Cc1ccc(Oc2cccc(OCCCO)c2)c(OCCn2ccc(=O)[nH]c2=O)c1 | > 100000 | 1800 | – | – | – | – | –
36 | Cc1cc(C)cc(Oc2c(CSCc3ccco3)c(C)[nH]c(=O)c2I)c1 | – | – | 1 | – | – | – | –
37 | O=C1Nc2ccc(Cl)cc2[C@@](C#CC2CC2)(C(F)(F)F)O1 [EFAVIRENZ] | – | – | – | – | – | – | EC50 [10]: 1.4 nM; EC50 [11]: 2 nM; EC50 [12]: 37 nM
38 | Cc1cc(C#N)cc(C)c1Oc1nc(Nc2ccc(C#N)cc2)nc(N)c1Br [ETRAVIRINE] | – | – | – | – | – | – | EC50 [11]: 7 nM; EC50 [12]: 4 nM
39 | Cc1ccnc2c1NC(=O)c1cccnc1N2C1CC1 [NEVIRAPINE] | – | – | – | > 100000 | > 100000 | – | EC50 [10]: 81 nM; EC50 [11]: > 10000 nM; EC50 [12]: > 10000 nM; CC50 [7]: > 100000 nM
40 | Cc1cc(/C=C/C#N)cc(C)c1Nc1ccnc(Nc2ccc(C#N)cc2)n1 [RILPIVIRINE] | – | – | – | – | – | > 1000 | CC50 [13]: 8000 nM; EC50 [10]: 0.4 nM; EC50 [12]: 1 nM
